The text below walks through data of ChEMBL document CHEMBL1136089, “Synthesis and in vitro activity of new methylenepiperidinyl and methylenepyrrolidinyl oxazolidinone antibacterial agents” (Bioorg Med Chem Lett, 2003).

One data set concerns Enterococcus faecium. The data set can be described thus: In vitro antibacterial activity against vancomycin-resistant Enterococcus faecium C6487.
Data set [1] deals with Staphylococcus epidermidis. As to the kind of experiment: In vitro antibacterial activity against Staphylococcus epidermis C2235. Type of data set: functional. The method in brief: (§1)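 MIC by agar dilution on Mueller–Hinton agar, inoculum 10⁴ CFU/spot. Reported in μg/mL.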
In data set [2] the test system is Staphylococcus aureus. As to the kind of experiment: In vitro antibacterial against methicillin-susceptible Staphylococcus aureus (MSSA). Type of data set: functional.
Data set [3] has as its system Staphylococcus aureus. The data set can be described thus: In vitro antibacterial activity against Staphylococcus aureus. Type of data set: functional.
Data set [4] relates to Staphylococcus aureus. As to the kind of experiment: In vitro antibacterial activity against ciprofloxacin-resistant Staphylococcus aureus (CRSA). Type of data set: functional.
Data set [5] has as its system Streptococcus pyogenes. As to the kind of experiment: In vitro antibacterial activity against Streptococcus pyogenes ATTCC8668.
Data set [6] deals with Enterococcus faecalis. The data set can be described thus: In vitro antibacterial activity against Enterococcus faecalis C6301 (E. f. 1). The format is functional. Put shortly:
as §1

The subject of data set [7] is Enterococcus faecalis. The data set can be described thus: In vitro antibacterial activity against Enterococcus faecalis C6291 (E. f. 1). Type of data set: functional. Put shortly:
as §1

The test system of data set [8] is Staphylococcus epidermidis. As to the kind of experiment: In vitro antibacterial activity against Staphylococcus epidermis ATCC 1228. The format is functional. The method in brief:
as §1

The subject of data set [9] is Staphylococcus aureus. The data set can be described thus: In vitro antibacterial activity against methicillin-resistant Staphylococcus aureus (MRSA). The format is functional.
The subject of data set [10] is Streptococcus pyogenes. As to the kind of experiment: In vitro antibacterial activity against Streptococcus pyogenes C6003.
Data set [11] in a line: Tmax in male rat. As to conditions: in vivo. Type of data set: ADME, organism-based. The method in brief: (§2)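 Single oral dose of 15 mg/Kg to rats, with compound dissolved in 50% PEG solution.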
Data set [12] is described as follows: Area under curve was determined in male rat. Type of data set: ADME, organism-based. As to conditions: in vivo. The method in brief: as §2
Data set [13] in a line: Half-life in male rat. The format is ADME, organism-based. As to conditions: in vivo. Put shortly: as §2
Data set [14] is described as follows: Cmax in male rat. As to conditions: in vivo. The format is ADME, organism-based. The method in brief: as §2
Data set [15] is described as follows: In vivo activity against Staphylococcus aureus when administered orally for 1 hr in rat at a dose of 15 mg/kg. The format is ADME, organism-based. Also on record: dose 15 mg/kg, route oral. As to conditions: po.

Molecules are shown by their SMILES. Values after ≈ are worked out from the molar mass of the structure shown.

For `CC(=O)C=C1CCN(c2ccc(N3C[C@H](CNC(C)=O)OC3=O)cc2F)CC1`, the MIC (usually the lowest concentration that inhibits growth of the organism) turned out to be 8 µg/mL (≈ 20.5 µM) against Enterococcus faecium; 8 µg/mL (≈ 20.5 µM) in data set [1]; 16 µg/mL (≈ 41.1 µM) with Staphylococcus aureus [2]; 8 µg/mL (≈ 20.5 µM) against Staphylococcus aureus [3]; 16 µg/mL (≈ 41.1 µM) against Staphylococcus aureus [4]; 0.25 µg/mL (≈ 0.642 µM) in the data set on Streptococcus pyogenes [5]. For the same compound, the MIC was found to be 8 µg/mL (≈ 20.5 µM) with Enterococcus faecalis [6]; 16 µg/mL (≈ 41.1 µM) against Enterococcus faecalis [7]; 1 µg/mL (≈ 2.57 µM) in data set [8]; 16 µg/mL (≈ 41.1 µM) against Staphylococcus aureus [9]; 16 µg/mL (≈ 41.1 µM) with Streptococcus pyogenes [10].
Regarding `CC(=O)NC[C@H]1CN(c2ccc(N3CCC(=CC#N)CC3)c(F)c2)C(=O)O1`, the minimum inhibitory concentration (MIC) was determined as 4 µg/mL (≈ 10.7 µM) against Enterococcus faecium; 1 µg/mL (≈ 2.69 µM) in [1]; 4 µg/mL (≈ 10.7 µM) in the data set on Staphylococcus aureus [2]; 2 µg/mL (≈ 5.37 µM) in the data set with Staphylococcus aureus [3]; 2 µg/mL (≈ 5.37 µM) in the data set with Staphylococcus aureus [4]; 0.5 µg/mL (≈ 1.34 µM) against Streptococcus pyogenes [5]. Moreover, the minimal inhibitory concentration (MIC) in the data set on Enterococcus faecalis [6] worked out at 2 µg/mL (≈ 5.37 µM); against Enterococcus faecalis [7], 2 µg/mL (≈ 5.37 µM); in data set [8] it was 0.5 µg/mL (≈ 1.34 µM); with Staphylococcus aureus [9] it was 1 µg/mL (≈ 2.69 µM); with Streptococcus pyogenes [10], 2 µg/mL (≈ 5.37 µM). The time to peak (Tmax) (as a rule, the time at which the peak concentration occurs) in data set [11] was 0.5 h. The AUC (in general, concentration integrated over time) in [12] came out at 6810 ng·h/mL. The half-life – broadly, the time needed for the level to fall by half in the phase considered – in data set [13] was 8.14 h. Moreover, the peak level in data set [14] (Cmax) was 1320 ng/mL.
For `CC(=O)NC[C@H]1CN(c2ccc(N3CCC(=Cc4cc(-c5csnc5C)no4)CC3)c(F)c2)C(=O)O1`, the MIC with Enterococcus faecium is 4 µg/mL (≈ 7.82 µM); in [1], 4 µg/mL (≈ 7.82 µM); in the data set with Staphylococcus aureus [2], 16 µg/mL (≈ 31.3 µM); with Staphylococcus aureus [3] it was 16 µg/mL (≈ 31.3 µM); with Staphylococcus aureus [4] it was 8 µg/mL (≈ 15.6 µM); in the data set with Streptococcus pyogenes [5], 2 µg/mL (≈ 3.91 µM). The minimum inhibitory concentration (MIC) against Enterococcus faecalis [6] was 8 µg/mL (≈ 15.6 µM); in the data set with Enterococcus faecalis [7], 8 µg/mL (≈ 15.6 µM); in data set [8], 2 µg/mL (≈ 3.91 µM); against Staphylococcus aureus [9], 8 µg/mL (≈ 15.6 µM); in the data set with Streptococcus pyogenes [10], 8 µg/mL (≈ 15.6 µM).
On to `CCOC(=O)C(Cl)=C1CCN(c2ccc(N3C[C@H](CNC(C)=O)OC3=O)cc2F)CC1`, for which the minimal inhibitory concentration (MIC) in the data set on Enterococcus faecium was found to be 4 µg/mL (≈ 8.81 µM); in [1], 4 µg/mL (≈ 8.81 µM); in the data set on Staphylococcus aureus [2], 8 µg/mL (≈ 17.6 µM); against Staphylococcus aureus [3], 32 µg/mL (≈ 70.5 µM); with Staphylococcus aureus [4] it was 16 µg/mL (≈ 35.3 µM); against Streptococcus pyogenes [5] it was 2 µg/mL (≈ 4.41 µM). Besides, the minimal inhibitory concentration (MIC) against Enterococcus faecalis [6] came to 2 µg/mL (≈ 4.41 µM); in the data set on Enterococcus faecalis [7], 4 µg/mL (≈ 8.81 µM); in data set [8], 2 µg/mL (≈ 4.41 µM); against Staphylococcus aureus [9], 16 µg/mL (≈ 35.3 µM); in the data set on Streptococcus pyogenes [10], 8 µg/mL (≈ 17.6 µM).
Consider `CC(=O)NC[C@H]1CN(c2ccc(N3CCOCC3)c(F)c2)C(=O)O1` [LINEZOLID], for which the half-life in data set [15] was 3.09 h. The MIC in data set [1] was determined as 2 µg/mL (≈ 5.93 µM); in the data set with Streptococcus pyogenes [5] it was 0.5 µg/mL (≈ 1.48 µM); in data set [8], 0.5 µg/mL (≈ 1.48 µM). Also, the Tmax in data set [11] worked out at 0.333 h. This compound also showed an area under the curve (AUC) in data set [12] of 4240 ng·h/mL. The peak level in data set [14] (Cmax) was 1390 ng/mL.
